Experiment [1] has as its system MCF7. The experiment is described as follows: Effect on the MCF-7 cell proliferation at 10e-8 M. It is filed as functional, Homo sapiens. In outline: (§1)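 MCF-7 cells seeded at 5000 cells/mL; compounds added after 24 h, final 10^-8, 10^-7 and 10^-6 M, alone or with 10^-8 M estradiol. After 5 days of culture, monolayer fixed in 90% ethanol and stained with hematoxylin; absorbance read at 540 nm as a measure of cell number. Mean of four separate cultures, expressed as percentage of control.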

Experiment [2] deals with MCF7. As to the kind of experiment: Effect on the MCF-7 cell proliferation at 10e-7 M. It is filed as functional, Homo sapiens. The method, boiled down: as §1
The test system of experiment [3] is MCF7. The experiment is described as follows: Effect on the MCF-7 cell growth at 10e-6 M. It is filed as functional, Homo sapiens. In outline:
as §1

Experiment [4] concerns the target Estrogen receptor (Homo sapiens) (UniProt Q92731+P03372). As to the kind of experiment: Relative binding affinity for estrogen receptor of MCF-7 cells. To be noted: MCF7. It is filed as cell-based. The method, boiled down: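 Whole MCF-7 cells incubated 50 min at 37 °C with 10^-9 M [3H]estradiol, without or with test compound or unlabeled estradiol reference (10^-10 to 10^-6 M). Bound material extracted with EtOH and receptor-bound [3H]estradiol measured. RBA calculated as in the calf uterine cytosol competition assay.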

As for `CC/C(=C(\c1ccccc1)c1ccc(O)cc1)c1ccccc1.C[C@]12CC[C@@H]3c4ccc(O)cc4CC[C@H]3[C@@H]1CC[C@@H]2O`, the Activity in experiment [1] worked out at 0.229; in experiment [2] it was 0.138; in experiment [3], 0.108.

In the case of `CC/C(=C(/c1ccccc1)c1ccc(O)cc1)c1ccccc1.C[C@]12CC[C@@H]3c4ccc(O)cc4CC[C@H]3[C@@H]1CC[C@H]2O`, the Activity in experiment [1] was 0.696; in experiment [2] it was 0.607; in experiment [3] it was 0.41.

Molecule `CC[C@@H](c1ccccc1)[C@H](c1ccccc1)c1ccc(OCCN(C)C)cc1` had a Relative binding affinity in experiment [4] of 0.02.

Turning to `CC/C(=C(/c1ccccc1)c1ccc(O)cc1)c1ccccc1`, the figures for the Activity in experiment [1], in experiment [2] and in experiment [3] were 0.557, 0.486 and 0.428, respectively.

For `CC/C(=C(\c1ccccc1)c1ccc(O)cc1)c1ccccc1`, the Activity is 0.121 in experiment [1], 0.12 in experiment [2] and 0.131 in experiment [3].

`CC[C@H](c1ccccc1)[C@@H](c1ccccc1)c1ccc(OCCN(C)C)cc1`: the Relative binding affinity in experiment [4] came out at 0.04.

The values are drawn from ChEMBL document CHEMBL1123609, “Synthesis, conformational considerations, and estrogen receptor binding of diastereoisomers and enantiomers of 1-[4-[2-(dimethylamino)ethoxy]phenyl]-1,2-diphenylbutane (dihydrotamoxifen)” (1987).
